Values joined by “and” are separate entries in the source; they are usually repeats but may differ in a detail not shown here. Equal entries are not always repeated.
System: SK-MEL-5 TRPM1 promoter luciferase reporter, 24 h
Assay: MITF transcriptional activity inhibition, TRPM1 luciferase – cell-based, SK-MEL-5, dry powder, set 5, dose response (AID 624363)
Summary of the method: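 Material: SK-MEL-5 TRPM1 promoter luciferase reporter cells / Quantity: 2000 reporter cells per well / Incubation: compound exposure 24 h at 37 °C, one day after plating / Benchmarks: parthenolide at 27 µM as positive control / Buffer or medium: phenol red-free DMEM, 10% FBS / Detection: SteadyGlo luciferase luminescence after 5 min at room temperature / Compound: pin-transferred compounds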

| Compound | AC50 |
| --- | --- |
| CN1CCN(C2=C(Nc3ccccc3)C(=O)c3ccccc3C2=O)CC1 | 7.78 µM |
| NC1=C(NC(=O)c2ccccc2)C(=O)c2ccccc2C1=O | 4.08 µM |
| O=C1C(NS(=O)(=O)c2ccc(Br)cc2)=C(N2CCCCC2)C(=O)c2ccccc21 | 27.7 µM |
| O=C1C(NS(=O)(=O)c2ccccc2)=C(N2CCCCC2)C(=O)c2ccccc21 | 22.2 µM |
| O=C1C(NS(=O)(=O)c2cccs2)=C(c2ccccc2)C(=O)c2ccccc21 | 10.5 µM |
| C=CCNC1=C(NCCN(CC)CC)C(=O)c2ccccc2C1=O | 4.88 µM |
| Cc1ccc(C(=O)NC2=C(c3ccc(OC(F)(F)F)cc3)C(=O)c3ccccc3C2=O)o1 | 13.4 µM |
| C=CCNC1=C(N2CCN(CC)CC2)C(=O)c2ccccc2C1=O | 4.47 µM |
| COc1ccc(C2=C(NC(=O)c3ccccc3Cl)C(=O)c3ccccc3C2=O)cc1 | 5.18 µM |
| COC1=C(NS(=O)(=O)c2ccccc2)C(=O)c2ccccc2C1=O | 4.93 µM |
| C=CCNC1=C(N2CCOCC2)C(=O)c2ccccc2C1=O | 2.54 µM |
| Cc1ccc(C(=O)NC2=C(c3ccccc3)C(=O)c3ccccc3C2=O)o1 | 3.23 µM |
| C=CCNC1=C(NCCCN2CCOCC2)C(=O)c2ccccc2C1=O | 13.9 µM |
| CCN(CC)CCCNC1=C(Nc2ccccc2)C(=O)c2ccccc2C1=O | 2.17 µM |
| O=C1C=C(NS(=O)(=O)c2ccccc2)C(=O)c2ccccc21 | 7.45 µM |
| O=C(NC1=C(N2CCCCC2)C(=O)c2ccccc2C1=O)c1ccccc1 | 23.3 µM |
| NC1=C(NS(=O)(=O)c2ccc(Br)cc2)C(=O)c2ccccc2C1=O | 8.9 µM |
| O=C(NC1=C(N2CCOCC2)C(=O)c2ccccc2C1=O)c1ccccc1 | 8.05 µM |
| CN1CCN(C2=C(NC(=O)c3ccc(Br)cc3)C(=O)c3ccccc3C2=O)CC1 | 1.14 µM |
| CCN1CCN(C2=C(NC(=O)c3ccccc3)C(=O)c3ccccc3C2=O)CC1 | 0.783 µM |
| CCN1c2ccccc2NC2N=C(OC)C(c3ccccc3)C21 (configuration not stated) | 3.74 µM |
| COc1ccc(C2=C(NC(C)=O)C(=O)c3ccccc3C2=O)cc1 | 4.84 µM |

| Compound | AC50 |
| --- | --- |
| CNC1=CC(=O)c2ccccc2C1=O | 9.17 µM |
| CN1CCN(C2=C(NS(=O)(=O)c3cccs3)C(=O)c3ccccc3C2=O)CC1 | 3.51 µM |
| C=CCNC1=C(N2CCN(C)CC2)C(=O)c2ccccc2C1=O | 3.89 µM |
| O=C1C(NS(=O)(=O)c2cccs2)=C(N2CCOCC2)C(=O)c2ccccc21 | 12.4 µM |
| CC(=O)NC1=C(c2ccccc2)C(=O)c2ccccc2C1=O | 6.67 µM |
| O=C1C(Nc2ccccc2)=C(NS(=O)(=O)c2ccccc2[N+](=O)[O-])C(=O)c2ccccc21 | 16.9 µM |
| CN1CCN(C2=C(NS(=O)(=O)c3ccc(Br)s3)C(=O)c3ccccc3C2=O)CC1 | 1.98 µM |
| C=CCNC1=C(NCCCN(CC)CC)C(=O)c2ccccc2C1=O | 4.6 µM |
| O=C1C(Nc2ccccc2)=C(N2CCOCC2)C(=O)c2ccccc21 | 12.8 µM and 7.07 µM |
| NC1=C(NS(=O)(=O)c2ccccc2)C(=O)c2ccccc2C1=O | 4.31 µM |
| NC1=CC(=O)c2ccccc2C1=O | 1.06 µM |
| O=C1C(Nc2ccccc2)=C(N2CCCCC2)C(=O)c2ccccc21 | 6.28 µM |
| CN1CCN(C2=C(NS(=O)(=O)c3ccccc3)C(=O)c3ccccc3C2=O)CC1 | 1.09 µM |
| CCN1CCN(C2=C(NS(=O)(=O)c3cccs3)C(=O)c3ccccc3C2=O)CC1 | 2.96 µM |
| CCN1CCN(C2=C(NS(=O)(=O)c3ccc(Br)s3)C(=O)c3ccccc3C2=O)CC1 | 3.89 µM |
| NC1=C(NS(=O)(=O)c2ccc(Br)s2)C(=O)c2ccccc2C1=O | 17.5 µM |
| COc1ccc(C(=O)NC2=C(c3ccc(OC(F)(F)F)cc3)C(=O)c3ccccc3C2=O)cc1 | 36.2 µM |
| Cc1nc2ccccc2n1/N=C/c1ccc([N+](=O)[O-])s1 | 4.34 µM |
| COc1ccc(C2=C(NC(=O)c3ccccc3OC)C(=O)c3ccccc3C2=O)cc1 | 23.7 µM |
| CC(=O)NC1=C(c2ccc(Oc3ccccc3)cc2)C(=O)c2ccccc2C1=O | 19.8 µM |
| CC1CCN(CC(CS(=O)(=O)c2ccc([N+](=O)[O-])cc2)N2CCC(C)CC2)CC1 (configuration not stated) | 2.71 µM |
| O=C1C(NS(=O)(=O)c2cccs2)=C(N2CCCCC2)C(=O)c2ccccc21 | 22.1 µM |

| Compound | AC50 |
| --- | --- |
| CC(=O)NC1=C(c2ccc3c(c2)oc2ccccc23)C(=O)c2ccccc2C1=O | 2.15 µM |
| C=CCNC1=C(NS(=O)(=O)c2cccs2)C(=O)c2ccccc2C1=O | 14.2 µM |
| C=CCNC1=C(NC(=O)c2ccccc2)C(=O)c2ccccc2C1=O | 26.5 µM |
| COc1cccc(C2=C(NC(=O)c3ccccc3)C(=O)c3ccccc3C2=O)c1 | 16.6 µM |
| O=C(NC1=C(N2CCOCC2)C(=O)c2ccccc2C1=O)c1ccc(Br)cc1 | 12.5 µM |
| CC(=O)N(C)C1=C(N2CCOCC2)C(=O)c2ccccc2C1=O | 2.45 µM |
| COc1ccc(C(=O)NC2=C(c3ccc(OC)cc3)C(=O)c3ccccc3C2=O)cc1 | 7.11 µM |
| O=C1C(NS(=O)(=O)c2ccc(Br)s2)=C(N2CCOCC2)C(=O)c2ccccc21 | 15 µM |
| O=C(NC1=C(c2ccc(OC(F)(F)F)cc2)C(=O)c2ccccc2C1=O)c1ccc(Br)cc1 | 25 µM |
| CN1CCN(C2=C(NS(=O)(=O)c3ccc(Br)cc3)C(=O)c3ccccc3C2=O)CC1 | 7.58 µM |
| CC(=O)N(C)C1=C(N2CCN(C)CC2)C(=O)c2ccccc2C1=O | 0.404 µM |
| O=C(NC1=C(N2CCSCC2)C(=O)c2ccccc2C1=O)c1ccc(Br)cc1 | 10.1 µM |
| O=C(NC1=C(c2ccc(OC(F)(F)F)cc2)C(=O)c2ccccc2C1=O)c1ccccc1 | 18.9 µM |
| NC1=C(NS(=O)(=O)c2cccs2)C(=O)c2ccccc2C1=O | 4.17 µM |
| O=C1C=C(Nc2ccccc2)C(=O)c2ccccc21 | 4.02 µM and 5.21 µM |
| NC1=C(c2ccc(OC(F)(F)F)cc2)C(=O)c2ccccc2C1=O | 20.4 µM |
| C=CCNC1=C(Nc2ccccc2)C(=O)c2ccccc2C1=O | 15.4 µM |
| O=C(NC1=C(c2ccc(OC(F)(F)F)cc2)C(=O)c2ccccc2C1=O)c1ccccc1F | 19.9 µM |
| C=CCNC1=C(NS(=O)(=O)c2ccc(Br)cc2)C(=O)c2ccccc2C1=O | 11.9 µM |
| O=C1C(NS(=O)(=O)c2ccccc2)=C(N2CCOCC2)C(=O)c2ccccc21 | 19.3 µM |
| CN1CCN(C2=C(NC(=O)c3ccccc3)C(=O)c3ccccc3C2=O)CC1 | 1.04 µM |
| O=C(NC1=C(c2ccccc2)C(=O)c2ccccc2C1=O)c1ccc(Br)cc1 | 24.4 µM |

| Compound | AC50 |
| --- | --- |
| C=C1C(=O)OC2C1CC/C(C)=C\CCC1(C)OC21 (configuration not stated) | 3.51 µM |
| O=C1C=C(NS(=O)(=O)c2ccc(Br)cc2)C(=O)c2ccccc21 | 9.16 µM |
| O=C1C=C(NS(=O)(=O)c2cccs2)C(=O)c2ccccc21 | 1.71 µM |
| O=C1C(NS(=O)(=O)c2ccc(Br)s2)=C(N2CCCCC2)C(=O)c2ccccc21 | 23.3 µM |
| COc1ccc(C2=C(NC(=O)c3cccc(Cl)c3)C(=O)c3ccccc3C2=O)cc1 | 11 µM |
| COc1ccc(C(=O)NC2=C(c3ccccc3)C(=O)c3ccccc3C2=O)cc1 | 14.4 µM |
| CCN1CCN(C2=C(N(C)C(C)=O)C(=O)c3ccccc3C2=O)CC1 | 0.318 µM |
| CC(=O)NC1=C(c2ccc(Cl)cc2)C(=O)c2ccccc2C1=O | 3.45 µM |
| C=CCNC1=C(N2CCSCC2)C(=O)c2ccccc2C1=O | 3.93 µM |
| O=C1C(Nc2ccccc2)=C(N2CCN(c3ccccc3)CC2)C(=O)c2ccccc21 | 12.1 µM |
| O=C(NC1=C(c2ccc(OC(F)(F)F)cc2)C(=O)c2ccccc2C1=O)c1ccco1 | 20.9 µM |
| O=C1C(Nc2ccccc2)=C(N2CCSCC2)C(=O)c2ccccc21 | 9.7 µM |
| C=CCNC1=C(N(C)C(C)=O)C(=O)c2ccccc2C1=O | 0.0923 µM |
| COC1=C(NS(=O)(=O)c2cccs2)C(=O)c2ccccc2C1=O | 17.5 µM |
| COc1ccc(C2=C(NC(=O)c3ccc(Cl)cc3)C(=O)c3ccccc3C2=O)cc1 | 15.3 µM |
| C=CCNC1=C(N2CCCCC2)C(=O)c2ccccc2C1=O | 0.983 µM |
| CCN(CC)CCCCNC1=C(Nc2ccccc2)C(=O)c2ccccc2C1=O | 4.14 µM |
| CCN1CCN(C2=C(NC(=O)c3ccc(Br)cc3)C(=O)c3ccccc3C2=O)CC1 | 0.845 µM |
| COC1=C(Nc2ccccc2)C(=O)c2ccccc2C1=O | 2.69 µM |
| CCN1CCN(C2=C(Nc3ccccc3)C(=O)c3ccccc3C2=O)CC1 | 0.809 µM |
| NC1=C(c2ccccc2)C(=O)c2ccccc2C1=O | 4.34 µM |
| O=C1C(NCCCN2CCOCC2)=C(Nc2ccccc2)C(=O)c2ccccc21 | 3.7 µM |

| Compound | AC50 |
| --- | --- |
| COc1ccc(C2=C(NC(=O)c3cccc(OC)c3)C(=O)c3ccccc3C2=O)cc1 | 6.98 µM |
| O=C(NC1=C(c2ccccc2)C(=O)c2ccccc2C1=O)c1ccccc1 | 6.93 µM |
| O=C(NC1=C(N2CCSCC2)C(=O)c2ccccc2C1=O)c1ccccc1 | 4.96 µM |
| O=C1C(NS(=O)(=O)c2ccc(Br)s2)=C(N2CCSCC2)C(=O)c2ccccc21 | 22.7 µM |
| O=C1C(NS(=O)(=O)c2ccccc2)=C(c2ccccc2)C(=O)c2ccccc21 | 20.5 µM |
| O=C(NC1=C(c2ccccc2)C(=O)c2ccccc2C1=O)c1ccco1 | 9.7 µM |
| O=C(CNc1cccc2ccccc12)N/N=C/c1ccc([N+](=O)[O-])o1 | 3.64 µM |
| COc1ccc(S(=O)(=O)N(C(C)=O)c2ccc(OC(C)=O)c3ccccc23)cc1[N+](=O)[O-] | 6.42 µM |
| CCN(CC)CCNC1=C(Nc2ccccc2)C(=O)c2ccccc2C1=O | 4.88 µM |
| CCN(CC)CCCNC1=C(N(C)C(C)=O)C(=O)c2ccccc2C1=O | 0.305 µM |
| O=C1C(NS(=O)(=O)c2ccc(Br)cc2)=C(N2CCOCC2)C(=O)c2ccccc21 | 14.4 µM |
| O=C(NC1=C(Cl)C(=O)c2ccccc2C1=O)c1ccccc1 | 0.806 µM |
| C=CCNC1=C(Cl)C(=O)c2ccccc2C1=O | 0.799 µM and 1.88 µM |
| COC1=C(NS(=O)(=O)c2ccc(Br)cc2)C(=O)c2ccccc2C1=O | 7.22 µM |
| C[C@@H](NC1=C(Nc2ccccc2)C(=O)c2ccccc2C1=O)c1ccccc1 | 13.4 µM |
| O=C1C(Nc2ccccc2)=C(c2ccccc2)C(=O)c2ccccc21 | 4.49 µM |
| CCN1CCN(C2=C(NS(=O)(=O)c3ccc(Br)cc3)C(=O)c3ccccc3C2=O)CC1 | 8.69 µM |
| CC(=O)NC1=C(c2cccc(Cl)c2)C(=O)c2ccccc2C1=O | 3.67 µM |
| CC(=O)N(C)C1=C(N2CCCCC2)C(=O)c2ccccc2C1=O | 0.796 µM |

Reference: PubChem BioAssay AID624363 (Broad Institute, 2012)
